Reference: paper PMC4788500 (Structure (London, England : 1993), 2015)
Numbering of substitutions follows the chain as printed.

Legend:
ASAP1 [1] = biological target: T1, ASAP1 (Mus musculus, UniProt Q9QWY8); test: Anionic phospholipid dependence of ASAP1; assay type: biochemical; details: LUVs; from C50 values
T1 sequence (Q9QWY8 325-724): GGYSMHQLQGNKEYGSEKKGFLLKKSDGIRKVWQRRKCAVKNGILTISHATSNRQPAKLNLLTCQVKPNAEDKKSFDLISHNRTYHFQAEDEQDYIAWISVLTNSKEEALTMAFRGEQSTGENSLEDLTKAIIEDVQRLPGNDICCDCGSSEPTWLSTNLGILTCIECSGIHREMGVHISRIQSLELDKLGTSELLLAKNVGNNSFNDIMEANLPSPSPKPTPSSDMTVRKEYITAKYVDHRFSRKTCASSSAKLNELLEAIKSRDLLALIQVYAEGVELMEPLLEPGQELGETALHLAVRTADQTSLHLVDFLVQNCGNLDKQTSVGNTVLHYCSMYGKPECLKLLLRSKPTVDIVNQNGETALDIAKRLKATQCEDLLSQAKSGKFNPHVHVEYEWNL
In short: (§1)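 Construct is PZA, the PH–Arf GAP–ankyrin repeat fragment of ASAP1, prepared as previously described. It is titrated into reactions with myrArf1·GTP as substrate and LUVs of the indicated lipid composition (e.g. 15% PtdSer, 10% PtdIns(4,5)P2, or both). Reactions run 3 min. Percent of Arf-bound GTP hydrolyzed is plotted against PZA concentration. C50 is the PZA concentration giving 50% hydrolysis, estimated from three experiments.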

ASAP1 [2] = biological target: T1, ASAP1; details: cited from earlier work
PLCδ1 PH domain = biological target: T2, PLCδ1 PH domain (Rattus norvegicus, UniProt P10688); test: Isothermal titration calorimetry, PLCδ1 PH domain; assay type: binding; details: read-out: dissociation constant (KD) by ITC; PBS, 25°C; three independent experiments
T2 sequence (P10688 11-140): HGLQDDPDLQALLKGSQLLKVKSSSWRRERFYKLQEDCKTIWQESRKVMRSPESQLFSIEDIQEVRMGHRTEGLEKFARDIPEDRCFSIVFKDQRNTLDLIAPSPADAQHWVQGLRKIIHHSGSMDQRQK

PdZA = test: Displacement of PdZA from PtdSer/PtdIns; assay type: binding; details: vesicles with 5 or 12.5 µM PtdIns(4,5)P2, 15% PtdSer
[3] = biological target: T3, ASAP1 PH domain, lysine 355 mutant (Mus musculus, UniProt Q9QWY8, K355N); test: diC4-PtdIns; assay type: binding; details: atypical-site mutant
T3 sequence (Q9QWY8 325-451 K355N): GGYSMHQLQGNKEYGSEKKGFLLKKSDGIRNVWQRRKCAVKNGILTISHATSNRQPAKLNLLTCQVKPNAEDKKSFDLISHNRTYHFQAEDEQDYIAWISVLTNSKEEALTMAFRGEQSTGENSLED
In short: (§2)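 ASAP1 PH domain, wild-type or site-directed mutant, is used at 1 µM and mixed with varying diC4-PtdIns(4,5)P2 in 20 mM HEPES pH 7.4, 100 mM NaCl. Tryptophan fluorescence spectra are recorded with excitation at 280 nm and emission at 310–450 nm. Signal is normalized to fluorescence without diC4-PtdIns(4,5)P2 and plotted against lipid concentration.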

[4] = biological target: T4, ASAP1 PH domain, arginine 360 mutant (Mus musculus, UniProt Q9QWY8, R360Q); test: diC4-PtdIns; assay type: binding; details: canonical-site mutant
T4 sequence (Q9QWY8 325-451 R360Q): T3 sequence (Q9QWY8 325-451 K355N) with N31K, R36Q
In short: as §2

myrArf1·GTP = assay type: biochemical; details: absence of anionic phospholipid
In short: as §1

## Phosphatidylinositol 4,5-bisphosphate [PtdIns(4,5)P2]
ASAP1 [1]
  increase of GAP activity compared with PtdSer alone: ~1,500 fold
  increase of GAP activity compared with no anionic lipid: approximately 20,000 fold
ASAP1 [2]; ref Kam et al., 2000
  increase of ASAP1 enzymatic activity on binding to the PH domain: approximately 10,000 fold

## phosphatidylserine [PtdSer]
ASAP1 [1]
  increase of GAP activity compared with no anionic lipid: 15 fold

## O=P(O)(O)O[C@@H]1[C@H](O)[C@H](O)[C@@H](OP(=O)(O)O)[C@H](OP(=O)(O)O)[C@H]1O [Ins(1,4,5)P3, inositol 1,4,5-trisphosphate]
PLCδ1 PH domain
  Kd: 180 ± 30 nM
PdZA
  Ins(1,4,5)P3 concentration displacing half of the protein from LUVs: less than half the PtdIns(4,5)P2 concentration

## CCCC(=O)OC[C@H](COP(=O)(O)O[C@@H]1[C@H](O)[C@H](O)[C@@H](OP(=O)(O)O)[C@H](OP(=O)(O)O)[C@H]1O)OC(=O)CCC [diC4-PtdIns(4,5)P2, dibutyryl PtdIns(4,5)P2]
[3]
  binding compared with wild-type protein (tryptophan fluorescence): no effect on binding
[4]
  binding compared with wild-type protein (tryptophan fluorescence): reduced binding
ASAP1 [2]; soluble lipid, no bilayer, ref Che et al., 2005
  increase of ASAP1 activity at saturating concentrations: 2- to 4 fold

B1: Wild-type: His10-[325–724]ASAP1: fragment of ASAP1 comprising the PH, Arf GAP, and Ankyrin repeat domains (protein, UniProt Q9ULH1 325-724, looked up, fragment)
chain: SEKKGYLLKKSDGIRKVWQRRKCSVKNGILTISHATSNRQPAKLNLLTCQVKPNAEDKKSFDLISHNRTYHFQAEDEQDYVAWISVLTNSKEEALTMAFRGEQSAGENSLEDLTKAIIEDVQRLPGNDICCDCGSSEPTWLSTNLGILTCIECSGIHREMGVHISRIQSLELDKLGTSELLLAKNVGNNSFNDIMEANLPSPSPKPTPSSDMTVRKEYITAKYVDHRFSRKTCSTSSAKLNELLEAIKSRDLLALIQVYAEGVELMEPLLEPGQELGETALHLAVRTADQTSLHLVDFLVQNCGNLDKQTALGNTVLHYCSMYSKPECLKLLLRSKPTVDIVNQAGETALDIAKRLKATQCEDLLSQAKSGKFNPHVHVEYEWNLRQEEIDESDDDLDDK
modifications: His10 tag
myrArf1·GTP
  amount of ASAP1 necessary to hydrolyze 50% of the GTP bound to Arf (C50): 1 µM
